ChEMBL document CHEMBL4513216, “Probing the Open Global Health Chemical Diversity Library for Multistage-Active Starting Points for Next-Generation Antimalarials” (ACS Infect Dis, 2020)

Assay: Toxicity liver stage against HepG2, at 10uM
Assay type: cell-based
Set-up: test concentration 10 uM, cell line HepG2-A16-CD81EGFP
Conditions: human, HepG2-A16-CD81EGFP cells; read-out: INHIBITION
Method in brief: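 Uninfected HepG2-A16-CD81EGFP cells, 3 × 10^3 per well, 1536-well, plated on prespotted compound at 10 μM final, parasite-free screening media added to match infected plates; puromycin 10 μM positive, DMSO 0.5% negative; run in parallel with 48 h PbLuc assay at 37 °C, 5% CO2; viability by CellTiter-Glo luminescence, normalized to controls.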

| Compound | cytotoxicity at 10 µM |
| --- | --- |
| CC(C)S(=O)(=O)NCC1CCCN(C(=O)c2cccnc2)C1 (stereo unspecified) | -7.16% |
| O=C1NCCO[C@H]2CN(C(=O)Cc3csc4ccccc34)CC[C@@H]12 | -101% |
| Cc1noc(C)c1CN(C)C(=O)CN1CC(c2ccccc2)CC1=O (stereo unspecified) | -2.4% |
| Cc1cc(CN2CCC=C(CN(C)C(=O)c3ccco3)C2)no1 | 6.65% |
| CNc1ncccc1CN1CCN(c2cc(NC3CC3)nc(N)n2)CC1 | -6.58% |
| CCCN1CCCn2nc(CNC(=O)CN(C)C3CCCC3)cc2C1 | -0.992% |
| c1cncc(NCCNC2CCCNC2)c1 (stereo unspecified) | -4.5% |
| CCC(C)N(Cc1ccc(C)cc1)Cc1c[nH]c(C)n1 (stereo unspecified) | 7.87% |
| O=C(NC1CC(=O)N(C2Cc3ccccc3C2)C1)c1ccsc1 (stereo unspecified) | -1.98% |
| CC(C)Cc1cc(C(=O)N2CCC(Oc3cccnc3)CC2)n(C)n1 | -0.423% |
| CC(C)=CCN1CC2(CCN(Cc3ncc[nH]3)CC2)CC1=O | -10.8% |
| CCn1c(CN(C)C)nnc1C1CCN(Cc2ccc(Cl)c(F)c2)CC1 | 3.73% |
| O=C1NCC2(CCCN(C(=O)Cn3nc4ccccc4n3)CC2)O1 (stereo unspecified) | -3.45% |
| OC1CCCOC12CCN(c1ncccn1)CC2 (stereo unspecified) | 3.73% |
| O=C(Cc1ccc(F)cc1Cl)N1C[C@@H](CN2CCC(O)CC2)[C@@H](CO)C1 | 9.32% |
| CCNC(=O)C(C)Oc1ccc(N(C)S(C)(=O)=O)cc1 (stereo unspecified) | 1.07% |
| COc1cc(C)ccc1OCc1nc(C(=O)N2CCC(C)CC2)co1 | -45% |
| Cc1cc(C)nc(CCNC(=O)C(c2ccc(F)cc2)N(C)C)n1 (stereo unspecified) | -40.1% |
| O=C(NCc1cc(O)ncn1)C1COc2ccccc2C1 (stereo unspecified) | -9.76% |

| Compound | cytotoxicity at 10 µM |
| --- | --- |
| Cc1nc(CN2CCC(C(=O)O)(n3ccc(-c4ccco4)n3)CC2)co1 | -12.1% |
| CCS(=O)(=O)N1CCC(c2nnc(Cn3cccn3)n2C2CC2)CC1 | -14.2% |
| COc1ccccc1-c1cc(C(F)(F)F)c2c(C)nn(CC(=O)O)c2n1 | 5.25% |
| CCc1cnc(CN(C)C2CCN(Cc3nnc(C4CC4)n3C)C2)o1 (stereo unspecified) | -5.09% |
| CSCCC(=O)N1CCCN(Cc2cnn(C(C)C)c2)CC1 | -25.3% |
| CCOc1ccc(CNC(C)c2ccc3[nH]c(=O)[nH]c3c2)cc1 (stereo unspecified) | -7.79% |
| OCCN1CCC(CNCc2ccccc2OC(F)(F)F)CC1 | -13.7% |
| Cc1cc(C)n(CC2CN(Cc3nnc(C)o3)CCO2)n1 (stereo unspecified) | -7.95% |
| CCCNC(=O)NC(=O)CN1CCN(Cc2nccn2CC)CC1 | -14.3% |
| CN(C)c1ccc(C(=O)Nc2cn[nH]c2)cc1 | -0.279% |
| CN(Cc1ccco1)C(=O)NC1CCCN(c2ncccn2)C1 (stereo unspecified) | -13.6% |
| COCCN1CCC(C(=O)c2cc(F)ccc2F)CC1 | -9.47% |
| Cc1ccc(CC(=O)N2CCCC(n3nc(C)cc3C)C2)cn1 (stereo unspecified) | -8.54% |
| COCCOc1ccc(NC(=O)C2CC(=O)N(CC3CC3)C2)cn1 (stereo unspecified) | -30.7% |
| COCCOc1ccc(NC(=O)C2CC(=O)N(C3CC3)C2)cn1 (stereo unspecified) | -6.93% |
| CN(C)c1ncccc1CNC(=O)N1CCCC1c1cccs1 (stereo unspecified) | -12% |
| Cc1nc(C)n(CC2CCCCN2CC(=O)Nc2nnc(C)s2)n1 (stereo unspecified) | -10.6% |
| NC(=O)CN1CCCN(C(=O)Cc2ccc(F)cc2)CC1 | -9.17% |
| Cc1c(C(=O)N2CCCC(n3cccn3)C2)nnn1-c1ccccc1 (stereo unspecified) | -3.45% |

| Compound | cytotoxicity at 10 µM |
| --- | --- |
| Cc1cnn(CC2CCCCN2C(=O)Cc2cn3ccsc3n2)c1 (stereo unspecified) | -5.5% |
| CCCc1nc(CN2CCCC(c3noc(C4CC4)n3)C2)no1 (stereo unspecified) | -8.87% |
| Cc1ccc(CC(=O)N2CCN(C3CCOC3=O)CC2)cc1 (stereo unspecified) | -18.7% |
| CCN(CC)CCNC(=O)c1cnc(C(C)(C)C)s1 | -8.94% |
| CN(CCc1ccccn1)S(=O)(=O)N1CCCC1c1ccco1 (stereo unspecified) | -14.8% |
| Cc1nc(C)n(CC2CCCN(c3ncnc4[nH]ccc34)C2)n1 (stereo unspecified) | 12.8% |
| c1ncn(CC2CN(CC3CCCC3)CCO2)n1 (stereo unspecified) | 4.93% |
| FC(F)CNc1cnc(C2CCCN2)cn1 (stereo unspecified) | 0.865% |
| COc1cc(COCC2CCN(Cc3cccnc3)CC2)cc(OC)c1 | 0% |
| CC(C)NC(=O)N1CCC2(CCC(=O)N2CCN2CCCC2)CC1 | 3.7% |
| CCO[C@H]1CC[C@H]2[C@H]1OCCN2CCOCc1ccccc1 | -111% |
| Cc1ccoc1C(=O)N1CC[C@@H]2CN(C3CCOCC3)CCO[C@@H]2C1 | -120% |
| O=C1[C@H]2CN(c3ncccn3)C[C@H]2CN1Cc1ccncc1 | -12.1% |
| CCS(=O)(=O)N1CCC[C@]2(C(=O)N(C)C)CN(c3ccccn3)C[C@@H]2C1 | -8.93% |
| Cc1cc(C(=O)N2CCC3(CC2)C(=O)N(C)CCN3CC2CC2)c(C)o1 | -96.5% |
| Cc1cc(CCC(=O)Nc2nncs2)nc(C2CCCN2)n1 (stereo unspecified) | -28% |
| COCCC(=O)NCCn1nc(C2CCNC2)c2cccnc21 (stereo unspecified) | -16.5% |
| O=C(c1cccnc1)N1C[C@H]2CC[C@@H](C1)N(Cc1ncc[nH]1)C2 | -13.2% |
